ChEMBL document CHEMBL4373706, “Discovery of Inhibitors of Aurora/PLK Targets as Anticancer Agents” (J Med Chem, 2019)
Activity calls are given as the source filed them. No cut-off for these calls is given here.

Key:
HCT-116 [1] = experiment: Antiproliferative activity against human HCT116 cells measured after 48 hrs by MTT assay; format: functional, cell-based
Summary of the method: (§1)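 Cells were exposed to a range of compound concentrations for 48 h. MTT reagent was then added and absorbance read at 490 nm. Viability was normalized to vehicle control set as 100%, from n = 3 independent experiments, and IC50 was taken from the dose–response curves.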

MCF7 = experiment: Antiproliferative activity against human MCF7 cells measured after 48 hrs by MTT assay; format: functional, cell-based; summary of the method: as §1
A549 = experiment: Antiproliferative activity against human A549 cells measured after 48 hrs by MTT assay; format: functional, cell-based; summary of the method: as §1
Calu-6 = experiment: Antiproliferative activity against human Calu6 cells measured after 48 hrs by MTT assay; format: functional, cell-based; summary of the method: as §1
HCT-116 [2] = experiment: Inhibition of colony formation in human HCT116 cells at 10 uM incubated for 48 hrs followed by supplemented with fresh medium every 3 days for 2 weeks by crystal violet staining-based assay; format: functional, cell-based
HCT-116 [3] = experiment: Induction of apoptosis in human HCT116 cells assessed as increase in apoptotic index at 1 to 10 uM measured after 48 hrs by Annexin V-FITC/propidium iodide staining-based flow cytometry; format: functional, cell-based
HCT-116 [4] = experiment: Antitumor activity against human HCT116 cells xenografted in BALB/c mouse assessed as survival rate at 10 mg/kg, iv administered every 3 days for 60 days relative to control; format: functional; conditions: HCT-116, iv
HCT-116 [5] = experiment: Antiproliferative activity against human HCT116 cells measured after 96 hrs by Brdu incorporation-based ELISA; format: functional, cell-based; conditions: HCT-116, 96 h

Row | Compound | Activity (HCT-116 [1]) | Activity (MCF7) | Activity (A549) | Activity (Calu-6) | inhibition (HCT-116 [2]) | Activity (HCT-116 [3]) | survival at 10 mg/kg (HCT-116 [4]) [%] | IC50 (HCT-116 [5]) [µM]
1 | O=C(Nc1ccc2cc(C(=O)NC3CCCCC3)ccc2c1)c1ccc(F)cc1 | Active | Active | Active | Active |  |  |  | 
2 | COc1ccc(C(=O)Nc2ccc3cc(C(=O)NC4CC4)ccc3c2)cc1 | Active | Active | Active | Active |  |  |  | 
3 | CC[C@@H]1C(=O)N(C)c2cnc(Nc3ccc(C(=O)NC4CCN(C)CC4)cc3OC)nc2N1C1CCCC1 |  |  |  |  | inactive | Active |  | 
4 | O=c1[nH]cc(F)c(=O)[nH]1 [FLUOROURACIL] |  |  |  |  |  |  | 30 | 
5 | COc1cc(Nc2ncc3c(n2)-c2ccc(Cl)cc2C(c2c(F)cccc2OC)=NC3)ccc1C(=O)O [ALISERTIB] |  |  |  |  | inactive | Active |  | 32
